Shown are actives, neighbours in structure and some others; about 0.91% of the full set was active somewhere.
G6PDH CS: inhibits Leuconostoc G6PDH, flagging false hits in G6PDH-based assays; Purified L. mesenteroides G6PDH, diaphorase/resazurin coupled fluorescence, 45 min; inhibition, % at 5 µM; 200,000 tested, 0.12% active; in the data active means inhibition above about 50%
p97 inhibitor: inhibitors of human p97 ATPase; inhibition, % at 8 µM; AID 1481; 220,000 tested, 0.42% active; recombinant p97 ATPase, Kinase-Glo ATP luminescence, 3 h; P55072; in the data active means inhibition above about 15%;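 further: 0% = DMSO vehicle and 100% = wells lacking enzyme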
Target sequence (P55072 whole entry, looked up): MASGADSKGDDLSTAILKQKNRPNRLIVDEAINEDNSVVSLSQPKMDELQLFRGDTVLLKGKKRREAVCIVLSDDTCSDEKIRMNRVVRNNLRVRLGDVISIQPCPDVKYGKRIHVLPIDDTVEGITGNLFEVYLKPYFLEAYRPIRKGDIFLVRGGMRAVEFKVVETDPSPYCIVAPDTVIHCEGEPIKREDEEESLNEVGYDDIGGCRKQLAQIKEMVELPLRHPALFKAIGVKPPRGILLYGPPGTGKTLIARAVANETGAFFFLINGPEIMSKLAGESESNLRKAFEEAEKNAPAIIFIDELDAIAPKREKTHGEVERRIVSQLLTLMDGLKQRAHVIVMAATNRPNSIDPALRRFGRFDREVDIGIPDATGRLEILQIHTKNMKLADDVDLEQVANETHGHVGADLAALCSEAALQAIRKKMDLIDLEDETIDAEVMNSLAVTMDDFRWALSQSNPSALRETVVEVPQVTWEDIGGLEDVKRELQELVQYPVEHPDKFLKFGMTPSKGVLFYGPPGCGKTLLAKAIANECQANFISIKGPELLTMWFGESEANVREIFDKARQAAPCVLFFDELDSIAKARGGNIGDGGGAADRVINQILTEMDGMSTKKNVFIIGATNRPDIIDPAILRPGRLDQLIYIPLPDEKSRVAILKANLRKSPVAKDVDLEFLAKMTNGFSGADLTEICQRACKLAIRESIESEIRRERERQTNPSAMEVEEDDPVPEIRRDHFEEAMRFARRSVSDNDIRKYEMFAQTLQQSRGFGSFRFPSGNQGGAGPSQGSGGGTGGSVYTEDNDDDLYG
PMI activator: phosphomannose isomerase (human) activation; purified human PMI, coupled resazurin fluorescence, 20 min; stronger effect = higher value; 1 = vehicle control, 0 substrate-free wells; activation factor at 20 µM; AID 1214; 190,000 tested, 0.005% active; P34949;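 active means activation factor of 2 or more at 20 µM, relative to plate controls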
DTT redox prof: compounds producing H2O2 with reducing agent – biochemical, NIH compound library profiling, artefact control for MLSCN library redox annotation, primary screen | DTT-dependent redox cycling H2O2, phenol red/HRP absorbance; 100% = 100 µM peroxide control, 0% = buffer | activation, % at 10 µM | 200,000 tested, 0.03% active | AID 878;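 active means activation of at least 50% relative to the plate's high and low controls in the primary single-dose screen; inactive means activation below 50%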;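 further: compound incubated with DTT at 0.8 mM final as the reducing agent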
TbHK1 inh: T. brucei hexokinase 1 inhibition. recombinant TbHK1, G6PDH-coupled NADH A340. inhibition, % at 10 µM. 220,000 tested, 0.11% active. AID 1430;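 active means inhibition of 50% or more in the single-dose primary screen; inactive means inhibition below 50%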
PMI act hi M6P: increases human PMI activity with near-saturating mannose 6-phosphate | P34949 | coupled PMI enzyme assay, resazurin fluorescence, 20 min; stronger effect = higher value; 1 = untreated enzyme, 0 = substrate-free blank | activation factor at 20 µM | 190,000 tested, 0.34% active;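 active means activation factor of 2 or more at 20 µM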
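Test system: human phosphomannose isomerase with PGI, G6PDH, diaphorase coupling enzymes / Doses: 20 µM compound, 1% DMSO / Times: enzyme reaction with compound 20 min at room temperature / Measured by: Diaphorase-driven resazurin-to-resorufin fluorescence, excitation 544, emission 590 nm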
p97 inh conf: confirmation of human p97 ATPase inhibitors | inhibition, % at 8 µM | shares compounds with p97 inhibitor | recombinant p97 ATPase, Kinase-Glo ATP luminescence | 760 tested, 44% active | AID 1517;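 active means percent inhibition of p97 ATPase above a set limit, the primary screen's mean plus 3 SD, cut at about 15% in these data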;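 further: 0% = DMSO wells and 100% = wells lacking p97 protein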
An asterisk follows results filed as active; nt = no result given.

SMILES	G6PDH CS	p97 inhibitor	PMI activator	DTT redox prof	TbHK1 inh	PMI act hi M6P	p97 inh conf
Oc1cccc(/C=N/NC(=S)Nc2cccnc2)c1O	51.2*	17.8*	0.4	nt	5.6	0.4	34.6*
O=c1[nH]c(CN2CCCCC2)nc2ccccc12	1.6	25.1*	1	2.1	-1.5	1.1	2.7
Cc1[nH]c2ccccc2c1/C=N/NC(=O)c1cccs1	8.3	16.4*	1	0.4	-42.3	0.8	22.3*
Nc1ccc(N2CCOCC2)c2nonc12	47.0	46.7*	0.7	-1.3	-4.2	0.4	1.6
O=C(COC(=O)c1cccc(NS(=O)(=O)c2ccc(F)c(F)c2)c1)NC(=O)NC1CCCC1	-7.4	-4.0	0.9	0.1	-1.8	0.9	nt
N#CCCn1[nH]c(-c2ccccc2)cc1=O	-8.4	22.4*	1	0.0	1.1	0.9	4.5
CCOC(=O)C1=NN(C(C)=O)C2(CC(=O)N(c3cc(C)cc(C)c3)C2=O)C1 (stereo not given)	-3.3	2.3	1	0.5	-3.8	0.9	nt
CC(=O)Nc1ccc(NC(=O)CCC(=O)NCCO)cc1	3.7	5.8	1	2.5	34.6	1	nt
COc1ccc(Nc2nc3ccccc3nc2NS(=O)(=O)c2cccs2)c(OC)c1	nt	23.8*	nt	nt	-34.1	nt	29.3*
CC(=O)Nc1ccc2c(c1)OCCO2	3.5	63.2*	1	2.6	4.7	0.9	5.0
COc1cc(/C=C2\C(=O)N(c3ccccc3)N=C2C)ccc1Oc1ccc([N+](=O)[O-])cc1[N+](=O)[O-]	-8.3	17.6*	0.8	-0.2	-2.3	0.8	8.7
Cn1nc(C(C)(C)C)cc1NC(=O)Nc1cc(Cl)cc(Cl)c1	nt	4.4	nt	nt	-6.9	nt	nt
COc1ccc(-c2nc(-c3cccs3)c(-c3cccs3)[nH]2)cc1O	3.7	15.3*	0.9	-0.6	-17.7	0.9	26.1*
O=C(CSc1ncnc2scc(-c3ccccc3)c12)Nc1ccc(C(=O)O)cc1	nt	19.7*	nt	nt	-3.9	nt	16.8*
Oc1ccc(NC(=S)N=Nc2c(O)[nH]c3ccc(Br)cc23)cc1	-2.1	20.8*	1	-0.2	-3.4	1	21.4*
Cn1cc(C(=O)c2ccc(Cl)cc2Cl)cc1C(=O)N/N=C(\N)COc1ccc(Cl)cc1	nt	18.3*	nt	nt	-10.1	nt	19.7*
O=C(O)c1ccc(N/N=C/c2cn(Cc3ccccc3F)c3ccccc23)cc1	nt	4.9	nt	nt	-15.8	nt	nt
C#CCOCCOCCOCCNc1nc(N2CCN(C(=O)[C@H](Cc3ccc(O)cc3)n3cc([C@@H](N)CC(C)C)nn3)CC2)nc(N2CCN(C(=O)[C@H](Cc3ccc(O)cc3)n3cc([C@@H](N)CC(C)C)nn3)CC2)n1	12.6	18.2*	1.1	0.6	-1.1	1.2	13.7
CCCS(=O)(=O)Nc1ccc(-c2ccc3nnc(C)n3n2)cc1	6.8	0.5	1	0.0	-14.2	1	nt
O=C(O)CCCNc1cc(N2CCC3(CC2)OCCO3)c2noc3c2c1C(=O)c1ccccc1-3	38.7	2.3	0.8	-3.3	1.5	0.5	nt
COc1ccc(C(=O)NCc2ccc3c(c2)cc(C)n3C)cc1OC	2.2	4.2	1	-0.2	1.4	1	nt
COc1ccc2c(c1)CCN1C2CCN2C(=O)CCC21 (stereo not given)	nt	2.4	nt	nt	-8.7	nt	nt
C[n+]1cccc2cccc([O-])c21	nt	36.8*	nt	nt	-4.0	nt	19.6*
COc1ccc(N2C(=O)C3C(c4ccc(OC)cc4O)NC(Cc4ccccc4)(C(=O)O)C3C2=O)cc1 (stereo not given)	1.6	17.6*	1.1	-0.2	5.8	1	7.2
O=S(=O)(/N=C(/Sc1ccccc1)c1ccccc1)c1ccccc1	10.8	-3.9	1	0.0	-6.5	1.1	nt
SMILES	G6PDH CS	p97 inhibitor	PMI activator	DTT redox prof	TbHK1 inh	PMI act hi M6P	p97 inh conf
CCCS(=O)c1nc(C)cc(C)c1S(C)(=O)=O (stereo not given)	5.5	-0.2	1	-1.1	-2.6	1.1	nt
Cc1ccccc1-c1n[nH]c(=S)n1/N=C/C=C/c1ccco1	nt	7.9	nt	nt	-72.8	nt	nt
O=C(Nc1ccc2c(c1)OCO2)C1CCN(S(=O)(=O)c2cccs2)CC1	7.4	-0.2	1	3.2	-3.0	0.9	nt
O=c1cc2oc3cc(O)c(O)cc3c(-c3ccccc3O)c-2cc1O	nt	29.4*	nt	nt	1.9	nt	35.5*
COc1ccc(CCNC(=O)c2cc(C(=O)c3cc(C)ccc3O)cn(CCc3ccc(OC)cc3)c2=O)cc1	13.2	3.1	0.8	-0.3	4.1	0.9	nt
COc1ccc2c(c1)c(C(=O)CN1CCOCC1)c(C)n2C	14.1	-4.0	0.9	-0.2	-9.2	1	nt
CCN(CC)S(=O)(=O)c1cccc(NC(=O)c2cc(-c3cccs3)nn2-c2ccccc2)c1	4.5	-1.4	0.9	0.8	21.6	0.9	nt
Oc1cccc2cc3cccc(O)c3c(O)c12	5.7	15.2*	1.8	-1.1	8.6	2.2*	14.1
CCOC(=O)CNC(=O)c1ccc2[nH]c3ccccc3c2c1	1.9	15.4*	1	-0.4	5.9	0.9	11.2
Cc1ccc(C)c(N2CCN(C(=O)CC3Sc4ccccc4NC3=O)CC2)c1 (stereo not given)	11.3	-6.8	0.9	2.4	2.5	1	nt
Oc1ccc(/C=N/NC(=S)Nc2cccnc2)c(O)c1	-13.9	19.4*	1	0.0	-27.5	1.1	25.6*
CCOc1ccc(CCNC(=O)CCS(=O)(=O)c2ccc(OC)cc2)cc1OCC	-0.2	-3.9	1	-0.4	-0.3	1	nt
COc1ccc(C2C3C=CCC(c4cccc(-c5ccc(C)cc5)c4)C3C(=O)N2Cc2ccccc2)cc1Cl (stereo not given)	nt	nt	nt	nt	-1.9	nt	nt
CCOCCCNC(=O)C(NC(=O)c1ccc(NC(C)=O)cc1)c1ccc(C)cc1 (stereo not given)	15.1	-1.7	0.8	-0.2	-4.4	0.9	nt
COc1ccc2c(c1)CCCC21SC(NC(C)=O)=NN1C(C)=O (stereo not given)	-0.9	3.0	1	0.0	-1.7	1	nt
O=C(O)c1ccc(N/N=C/c2ccc(F)c(F)c2)cc1	-15.0	1.9	1.4	0.9	-47.6	1.9	nt
Cc1ccc(S(=O)(=O)/N=c2\sccn2C)cc1	2.2	0.8	1	1.5	-0.4	1	nt
CCOC(=O)C1=C(C)OC2(O)c3ccccc3C(=O)C12O (stereo not given)	nt	16.9*	nt	nt	6.7	nt	27.3*
CCn1c(SCc2ccccc2)nnc1-c1cccnc1	13.2	5.9	nt	-0.1	0.4	nt	nt

Assay outcomes: PubChem BioAssay, several laboratories
